Results as given in ChEMBL document CHEMBL4028909, “Discovery of an Orally Bioavailable Benzofuran Analogue That Serves as a β-Amyloid Aggregation Inhibitor for the Potential Treatment of Alzheimer's Disease” (J Med Chem, 2018).
Activity calls are given as the source filed them. No cut-off for these calls is given here.

What was measured:
[1] = AUC (infinity) in mouse at 3 mg/kg, po; assay type: ADME, organism-based; design: dose 3 mg/kg, time infinity, route oral; settings: in vivo
Outline: (§1)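 Mice received a single dose of 3 mg/kg i.v. or 3, 10 or 30 mg/kg orally. Plasma concentration-time profiles were analysed for AUC from zero to infinity and to the last measured time (hr*ng/mL), Cmax (ng/mL, C0 after i.v.), Tmax and terminal half-life (hr), and oral bioavailability (%).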

Mus musculus [2] = assay: Reversal of cognitive deficit in amyloid beta (1 to 42)-treated Alzheimer's disease ICR mouse model assessed as increase in spatial memory function administered orally for 3 consecutive days by Y maze test; assay type: functional
Outline: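 Acute AD model: preformed Aβ aggregates injected directly into the brains of normal mice to induce acute neurotoxicity. Compound given orally for three consecutive days, then the Y-maze was run. Read-out is percentage of spontaneous alternation, compared against normal and vehicle-treated mice.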

[3] = biological target: Amyloid-beta precursor protein (Homo sapiens) (UniProt P05067); assay: Induction of HFIP-pretreated amyloid beta (1 to 42) (unknown origin) disaggregation after 48 hrs by silver staining-based SDS-PAGE analysis
Chain of Amyloid-beta precursor protein (Homo sapiens) (P05067 whole entry): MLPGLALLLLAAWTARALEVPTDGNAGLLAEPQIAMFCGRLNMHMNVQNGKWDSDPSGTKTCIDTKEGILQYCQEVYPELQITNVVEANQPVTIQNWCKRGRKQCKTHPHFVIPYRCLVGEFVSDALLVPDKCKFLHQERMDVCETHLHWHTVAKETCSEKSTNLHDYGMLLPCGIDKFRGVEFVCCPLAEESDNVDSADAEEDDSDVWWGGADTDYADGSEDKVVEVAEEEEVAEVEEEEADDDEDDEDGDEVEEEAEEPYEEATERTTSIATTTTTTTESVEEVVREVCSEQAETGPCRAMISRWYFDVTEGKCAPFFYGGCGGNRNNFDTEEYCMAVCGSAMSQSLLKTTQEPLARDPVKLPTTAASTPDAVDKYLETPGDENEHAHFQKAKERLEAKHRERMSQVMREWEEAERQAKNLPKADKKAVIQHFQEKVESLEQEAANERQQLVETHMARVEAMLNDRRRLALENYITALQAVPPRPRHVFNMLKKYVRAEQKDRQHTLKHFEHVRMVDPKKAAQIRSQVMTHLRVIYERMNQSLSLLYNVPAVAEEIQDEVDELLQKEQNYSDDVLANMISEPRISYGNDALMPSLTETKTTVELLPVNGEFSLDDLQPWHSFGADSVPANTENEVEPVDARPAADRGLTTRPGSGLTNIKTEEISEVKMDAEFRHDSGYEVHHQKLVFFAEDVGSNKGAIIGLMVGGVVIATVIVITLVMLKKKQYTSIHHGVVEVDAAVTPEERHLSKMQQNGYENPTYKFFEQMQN
Outline: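 Aβ aggregates were incubated with compound for 48 h, with congo red as positive control. Size distribution (monomer, dimer, trimer, high-molecular-weight species) was analysed by SDS-PAGE with silver staining at the start and at the end of incubation.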

Cytochrome P450 1A2 = biological target: T1, Cytochrome P450 1A2 (Homo sapiens, UniProt P05177); assay: Inhibition of CYP1A2 in human liver microsomes preincubated for 5 mins followed by addition of NADPH generating system measured after 20 mins by LC-MS/MS analysis; assay type: ADME
T1 sequence (P05177 whole entry): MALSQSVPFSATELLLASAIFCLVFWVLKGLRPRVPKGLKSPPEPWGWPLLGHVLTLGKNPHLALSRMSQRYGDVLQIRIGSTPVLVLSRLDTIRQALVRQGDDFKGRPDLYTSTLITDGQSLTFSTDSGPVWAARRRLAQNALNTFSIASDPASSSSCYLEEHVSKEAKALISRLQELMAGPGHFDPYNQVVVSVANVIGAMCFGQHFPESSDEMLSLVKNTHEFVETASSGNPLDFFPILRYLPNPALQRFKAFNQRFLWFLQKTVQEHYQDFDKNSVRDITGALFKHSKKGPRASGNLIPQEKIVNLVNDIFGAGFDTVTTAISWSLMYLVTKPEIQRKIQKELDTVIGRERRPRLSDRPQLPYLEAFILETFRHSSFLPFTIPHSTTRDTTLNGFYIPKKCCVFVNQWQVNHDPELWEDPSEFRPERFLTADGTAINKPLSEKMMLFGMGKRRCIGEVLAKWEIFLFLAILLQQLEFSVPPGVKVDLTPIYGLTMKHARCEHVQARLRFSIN
Outline: (§2)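 Inhibition of each CYP isozyme (1A2, 2A6, 2C8, 2C9, 2C19, 2D6, 3A4) was measured in human liver microsomes. IC50 values were reported in μM.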

[4] = Cmax in po dosed rat; assay type: ADME, organism-based; design: route oral; settings: in vivo
Mus musculus [5] = assay: Volume of distribution at steady state in po ICR mouse; assay type: ADME, organism-based; settings: in vivo
[6] = biological target: Amyloid-beta precursor protein (Homo sapiens) (UniProt P05067); assay: Induction of HFIP-pretreated amyloid beta (1 to 42) (unknown origin) disaggregation after 1 hr by transmission electron microscopic method
[7] = Half-life in po dosed ICR mouse; settings: in vivo
[8] = AUC in po dosed dog; assay type: ADME, organism-based, Canis lupus familiaris; settings: in vivo
[9] = AUClast in mouse at 3 mg/kg, iv; assay type: ADME, organism-based; design: dose 3 mg/kg, time 0 - last, route intravenous; settings: in vivo; outline: as §1
[10] = AUC in po dosed ICR mouse; assay type: ADME, organism-based; settings: in vivo
[11] = Half life in po dosed dog; assay type: ADME, organism-based, Canis lupus familiaris; settings: in vivo
Mus musculus [12] = assay: Antiamyloidogenic activity in double APP/PS1 transgenic Alzheimer's disease mouse model assessed as amyloid beta (1 to 42) levels in brain at 100 mg/kg, po qd administered for 8 weeks by sandwich ELISA relative to control; assay type: functional
Outline: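 APP/PS1 mice, 29 weeks old, were dosed orally once daily for eight weeks at 30 or 100 mg/kg, with a vehicle group. Brain tissue was homogenized and amyloid fibrils were solubilized to monomers. Aβ1-40 and Aβ1-42 were then quantified by immunoassay with antibodies specific to monomeric Aβ.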

Cytochrome P450 2C9 = Cytochrome P450 2C9 (Homo sapiens, UniProt P11712); assay: Inhibition of CYP2C9 in human liver microsomes preincubated for 5 mins followed by addition of NADPH generating system measured after 20 mins by LC-MS/MS analysis; assay type: ADME; outline: as §2
Chain of Cytochrome P450 2C9 (P11712 whole entry): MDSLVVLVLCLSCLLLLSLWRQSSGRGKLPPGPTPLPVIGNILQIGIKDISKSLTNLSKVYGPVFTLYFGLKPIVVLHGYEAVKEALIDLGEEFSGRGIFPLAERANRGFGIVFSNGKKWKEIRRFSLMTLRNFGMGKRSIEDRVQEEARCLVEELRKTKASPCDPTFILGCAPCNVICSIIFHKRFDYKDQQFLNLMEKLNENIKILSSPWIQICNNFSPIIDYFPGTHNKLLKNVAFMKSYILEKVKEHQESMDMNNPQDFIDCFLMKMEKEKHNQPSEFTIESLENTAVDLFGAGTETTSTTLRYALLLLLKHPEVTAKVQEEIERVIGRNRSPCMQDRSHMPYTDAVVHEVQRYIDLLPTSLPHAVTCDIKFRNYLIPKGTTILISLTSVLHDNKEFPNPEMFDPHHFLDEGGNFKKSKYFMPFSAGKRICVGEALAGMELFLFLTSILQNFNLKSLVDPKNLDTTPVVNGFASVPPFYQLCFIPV

[13] = Ratio of AUC in ICR mouse brain to AUC in ICR mouse plasma at 10 mg/kg, po measured at 9 hrs; assay type: ADME, organism-based; settings: read-out: Ratio AUC
Outline: (§3)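 ICR mice (n=3) given a single oral dose of 10 mg/kg. Brain and plasma were sampled over nine hours, at 0.333, 1, 3, 6 and 9 h. Kp was calculated as AUC_brain/AUC_plasma.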

[14] = Half life in po dosed monkey; assay type: ADME, organism-based, Macaca mulatta; settings: rhesus monkey, in vivo
[15] = Half life in po dosed rat; assay type: ADME, organism-based; settings: in vivo
Mus musculus [16] = assay: Toxicity in double APP/PS1 transgenic Alzheimer's disease mouse model at 30 to 100 mg/kg, po qd administered for 8 weeks; assay type: organism-based; settings: in vivo, 1344 h
Outline: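 APP/PS1 double transgenic mice, 29 weeks old, dosed orally once daily at 30 or 100 mg/kg for eight weeks. Y-maze spontaneous alternation (%) was then measured against vehicle-treated mice, and mice were watched for apparent toxicity.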

[17] = Tmax in mouse at 30 mg/kg, po; assay type: ADME, organism-based; settings: in vivo
Outline: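 Mouse pharmacokinetics: single i.v. dose of 3 mg/kg, or oral doses of 3, 10 and 30 mg/kg. Plasma concentration–time curves gave T1/2 (terminal, hr), Tmax (hr), Cmax, AUC and bioavailability (%).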

[18] = Ratio of AUC in ICR mouse brain to AUC in ICR mouse plasma at 10 mg/kg, po measured at 1 hr; assay type: ADME, organism-based; settings: read-out: Ratio AUC; outline: as §3
[19] = AUC (infinity) in mouse at 30 mg/kg, po; assay type: ADME, organism-based; design: dose 30 mg/kg, time infinity, route oral; settings: in vivo; outline: as §1
[20] = Cmax in mouse at 10 mg/kg, po; assay type: ADME, organism-based; design: dose 10 mg/kg, route oral; settings: in vivo; outline: as §1
Mus musculus [21] = assay: Reversal of cognitive deficit in amyloid beta (1 to 42)-treated Alzheimer's disease ICR mouse model assessed as increase in step-through latency time administered orally for 3 consecutive days by passive avoidance test; assay type: functional
Outline: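 Acute AD model: preformed Aβ aggregates injected into the brains of normal mice. Compound given orally for three consecutive days, then step-through passive avoidance was tested by a standard protocol. Read-out is step-through latency (sec), compared against control and vehicle groups.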

AUC(0-inf) [1]: 283 ng·h/mL
Activity [3]: Active
IC50 (Cytochrome P450 1A2): > 50 µM
Cmax [4]: 421 ng/mL
Vdss (Mus musculus [5]): 2.5 L/kg
Activity [6]: Active
t1/2 [7]: 5.87 h
AUC [8]: 4190 ng·h/mL
AUC(0-t) [9]: 1300 ng·h/mL
AUC [10]: 13200 ng·h/mL
half-life [11]: 1.4 h
IC50 (Cytochrome P450 2C9): > 50 µM
Kp at 9 h [13]: 1.4
half-life [14]: 12.9 h
half-life [15]: 3.8 h
Tmax [17]: 3 h
Kp at 1 h [18]: 1.5
AUC(0-inf) [19]: 10500 ng·h/mL
Cmax [20]: 660 ng/mL
Compound: COCCCc1ccc2oc(-c3ccc(OC)c(OC)c3)cc2c1
Activity (Mus musculus [2]): Dose-dependent effect
ED50 (Mus musculus [2]; po): 0.18 mg/kg
Activity (Mus musculus [12]): 70%
Activity (Mus musculus [16]): Non-Toxic
Activity (Mus musculus [21]): Dose-dependent effect
ED50 (Mus musculus [21]; po): 0.19 mg/kg
